Source: ChEMBL document CHEMBL3784931, “Synthesis and evaluation of novel angiotensin II receptor 1 antagonists as anti-hypertension drugs” (Bioorg Med Chem, 2016)

Experiments:
[1] = Terminal half life in Wistar rat plasma at 10 mg/kg, po after 0.5 to 72 hrs by HPLC analysis; type: ADME, organism-based; details: read-out: beta t1/2 (converted)
How it was run: (§1)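 Wistar rats got an oral dose. Venous blood (0.5 mL) was taken predose and at 0.5, 1, 2, 4, 6, 8, 12, 24, 48 and 72 h, and plasma was spun 4000 × g, 4 °C, 10 min. Samples with internal standard were acetonitrile-precipitated, filtered and run on C18 reverse-phase HPLC with UV detection. Calibration used weighted regression of peak height ratio.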

[2] = Cmax in Wistar rat spleen at 10 mg/kg, po after 0.5 to 72 hrs by HPLC analysis; type: ADME, organism-based; parameters: dose 10 mg/kg, route oral
How it was run: (§2)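 Wistar rats were dosed orally and killed by abdominal aorta transection at 0.5, 1, 2, 4, 6, 8, 12, 24, 48 and 72 h. Organs were excised at once, minced and homogenized at 4 °C in normal saline to a 25% (w/v) homogenate. After spinning at 3000 × g, 4 °C, 10 min, supernatants were analysed by HPLC. Values are mean ± SEM, n = 5 per point.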

[3] = Terminal half life in Wistar rat lung at 10 mg/kg, po after 0.5 to 72 hrs by HPLC analysis; type: ADME, organism-based; details: read-out: beta t1/2 (converted); how it was run: as §2
Rattus norvegicus [4] = experiment: Effect on heart rate in spontaneous hypertensive rat model at 10 and 15 mg/kg, po; type: ADME, organism-based; details: in vivo
[5] = Acute toxicity in ICR mouse assessed as mortality administered intragastrically daily for 2 weeks measured during compound dosing; type: organism-based; details: in vivo, po
How it was run: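 Sixty normal ICR mice (half male, half female, 20 ± 2 g) given intragastric doses of 1200, 1600, 2133.3, 2844.40, 5056.79 and 6742.38 mg/kg. Survival checked daily for two weeks.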

Mus musculus [6] = experiment: Acute toxicity in ICR mouse assessed as hyperthyroidism at 1600 to 6742.38 mg/kg, ig administered daily for 2 weeks measured 5 hrs post last dose; type: organism-based; details: in vivo, po
How it was run: (§3)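 ICR mice, sixty in total, half male and half female, 20 ± 2 g. Intragastric dosing at 1200, 1600, 2133.3, 2844.40, 5056.79 or 6742.38 mg/kg. Animals watched daily over two weeks for survival and physiological abnormalities or untoward reactions. Percent mortality recorded per dose group.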

[7] = Acute toxicity in ICR mouse assessed as mortality at 6742.38 mg/kg, ig administered daily for 2 weeks measured during compound dosing; type: organism-based; details: in vivo, po; how it was run: as §3
Mus musculus [8] = experiment: Acute toxicity in ICR mouse assessed as change in body weight at 1200 to 6742.38 mg/kg, ig administered daily for 2 weeks during compound dosing; type: organism-based; details: in vivo, po, 336 h
How it was run: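 Male and female ICR mice (20 ± 2 g) received intragastric doses of 1200–6742.38 mg/kg. Body weight of surviving mice compared after two weeks of observation.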

Mus musculus [9] = experiment: Acute toxicity in ICR mouse assessed as pathological changes in organs and tissues at 1200 to 6742.38, ig administered daily for 2 weeks measured on 15th day; type: organism-based; details: in vivo, po, 336 h
How it was run: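 ICR mice of both sexes (20 ± 2 g) dosed intragastrically at 1200–6742.38 mg/kg and observed for two weeks. Surviving mice then dissected and examined with the naked eye.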

[10] = Tmax in Wistar rat plasma at 10 mg/kg, po after 0.5 to 72 hrs by HPLC analysis; type: ADME, organism-based; how it was run: as §1
[11] = Cmax in Wistar rat stomach at 10 mg/kg, po after 0.5 to 72 hrs by HPLC analysis; type: ADME, organism-based; parameters: dose 10 mg/kg, route oral; how it was run: as §2
[12] = Elimination rate constant in Wistar rat lung at 10 mg/kg, po after 0.5 to 72 hrs by HPLC analysis; type: ADME, organism-based; how it was run: as §2
Mus musculus [13] = experiment: Acute toxicity in ICR mouse assessed as obvious untoward reaction at 1200 to 6742.38, ig administered daily for 2 weeks during compound dosing; type: organism-based; details: in vivo, po, 336 h; how it was run: as §3
[14] = Cmax in Wistar rat kidney at 10 mg/kg, po after 0.5 to 72 hrs by HPLC analysis; type: ADME, organism-based; parameters: dose 10 mg/kg, route oral; how it was run: as §2
[15] = Elimination rate constant in Wistar rat liver at 10 mg/kg, po after 0.5 to 72 hrs by HPLC analysis; type: ADME, organism-based; how it was run: as §2
Mus musculus [16] = experiment: Acute toxicity in ICR mouse assessed as skin changes at 1200 mg/kg, ig administered daily for 2 weeks measured during compound dosing; type: organism-based; details: in vivo, po, 336 h; how it was run: as §3
Spleen = experiment: AUC (0 to 72 hrs) in Wistar rat spleen at 10 mg/kg, po by HPLC analysis; type: ADME, organism-based; parameters: time < 72 hr, dose 10 mg/kg, route oral; details: in vivo; how it was run: as §2
[17] = Terminal half life in Wistar rat spleen at 10 mg/kg, po after 0.5 to 72 hrs by HPLC analysis; type: ADME, organism-based; details: read-out: beta t1/2 (converted); how it was run: as §2
[18] = Tmax in Wistar rat brain at 10 mg/kg, po after 0.5 to 72 hrs by HPLC analysis; type: ADME, organism-based; how it was run: as §2
[19] = Terminal half life in Wistar rat stomach at 10 mg/kg, po after 0.5 to 72 hrs by HPLC analysis; type: ADME, organism-based; details: read-out: beta t1/2 (converted); how it was run: as §2
[20] = Tmax in Wistar rat lung at 10 mg/kg, po after 0.5 to 72 hrs by HPLC analysis; type: ADME, organism-based; how it was run: as §2
[21] = Terminal half life in Wistar rat brain at 10 mg/kg, po after 0.5 to 72 hrs by HPLC analysis; type: ADME, organism-based; details: read-out: beta t1/2 (converted); how it was run: as §2
Rattus norvegicus [22] = experiment: Antihypertensive activity in spontaneous hypertensive rat model assessed as mean blood pressure at 15 mg/kg, po administered for 2 hrs; type: functional
How it was run: (§4)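 Male SHRs were randomized, n = 6 per group. Compound was suspended in DMSO/oleic acid (1:4) and given by oral gavage; vehicle controls got the same volume of solvent. SBP and DBP were recorded in conscious animals by noninvasive tail-artery manometry. MBP = (SBP − DBP)/3 + DBP. Data are mean ± SEM, with p < 0.05 taken as significant.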

[23] = Elimination rate constant in Wistar rat spleen at 10 mg/kg, po after 0.5 to 72 hrs by HPLC analysis; type: ADME, organism-based; how it was run: as §2
Rattus norvegicus [24] = experiment: Antihypertensive activity in spontaneous hypertensive rat model assessed as mean blood pressure at 10 mg/kg, po administered for 2 hrs; type: functional; how it was run: as §4
[25] = Tmax in Wistar rat liver at 10 mg/kg, po after 0.5 to 72 hrs by HPLC analysis; type: ADME, organism-based; how it was run: as §2
Mus musculus [26] = experiment: Acute toxicity in ICR mouse assessed as mortality at 1200 to 6742.38 mg/kg, ig administered daily for 2 weeks during compound dosing; type: organism-based; details: in vivo, po, 336 h; how it was run: as §3
[27] = Cmax in Wistar rat liver at 10 mg/kg, po after 0.5 to 72 hrs by HPLC analysis; type: ADME, organism-based; parameters: dose 10 mg/kg, route oral; how it was run: as §2
[28] = target: T1, Type-1 angiotensin II receptor A (Rattus norvegicus, UniProt P25095); experiment: Displacement of [125I]-Ang II from Angiotensin 2 type-1A receptor in rat vascular smooth muscle cells after 150 mins by gamma counting method
T1 sequence (P25095 whole entry): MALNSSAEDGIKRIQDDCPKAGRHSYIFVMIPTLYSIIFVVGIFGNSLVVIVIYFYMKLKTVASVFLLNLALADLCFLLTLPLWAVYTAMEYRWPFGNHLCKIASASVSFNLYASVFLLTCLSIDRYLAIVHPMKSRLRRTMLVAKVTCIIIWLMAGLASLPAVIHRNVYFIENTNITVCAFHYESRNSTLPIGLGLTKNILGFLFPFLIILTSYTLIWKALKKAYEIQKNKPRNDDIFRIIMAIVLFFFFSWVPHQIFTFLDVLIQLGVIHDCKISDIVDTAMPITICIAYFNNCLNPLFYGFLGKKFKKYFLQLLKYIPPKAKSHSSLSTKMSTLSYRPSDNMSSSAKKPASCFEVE
How it was run: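 Rat vascular smooth muscle cells (passages 3–6) were seeded at 10⁶ cells/well and grown at 37 °C in 5% CO₂. Nonspecific binding was taken with 1 µM Ang II. Cells were washed three times, lysed 10 min in 0.1 M NaOH, and bound radioactivity was gamma counted.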

Mus musculus [29] = experiment: Acute toxicity in ICR mouse assessed as mobility at 1200 mg/kg, ig administered daily for 2 weeks measured during compound dosing; type: organism-based; details: in vivo, po, 336 h; how it was run: as §3

In the case of CCCCc1nc(Cl)c(C(=O)O)n1Cc1ccc(-c2ccccc2-c2noc(=O)[nH]2)cc1, the half-life [1] is reported as 18.2 h, the Cmax [2] is reported as 8.84 ng/g and the half-life [3] is reported as 12.4 h. The Activity (Rattus norvegicus [4]) was “Non-toxic”, the LD50 at 336 h [5] was 2970 mg/kg and the Activity (Mus musculus [6]) was “Toxic”. The mortality at 336 h [7] was 100%, the Activity (Mus musculus [8]) was “Non-toxic” and the Activity (Mus musculus [9]) was “Non-toxic”. The Tmax [10] was 2 h, the Cmax [11] was 8.91 ng/g and the k el [12] was 1.64e-05 s⁻¹. The Activity (Mus musculus [13]) was “Non-toxic”, the Cmax [14] was 10.5 ng/g and the k el [15] was 1.94e-05 s⁻¹. The Activity (Mus musculus [16]) was “Non-toxic”, the AUC (Spleen) was 275.21 ng·h/g and the half-life [17] was 8.74 h. The Tmax [18] was 2 h, the half-life [19] was 15.1 h and the Tmax [20] was 1 h. The half-life [21] was 16.9 h, the Activity (Rattus norvegicus [22]) was 62 mmHg and the k el [23] was 2.19e-05 s⁻¹. For the same molecule, the Activity (Rattus norvegicus [24]) was 41 mmHg, the Tmax [25] was 0.5 h and the Activity (Mus musculus [26]) was “Toxic”. It also gave a Cmax [27] of 9.56 ng/g, an IC50 [28] of 3.16 nM and a Ki [28] of 2.29 nM. For the same molecule, the Activity (Mus musculus [29]) was “Non-toxic”.
